# Only some compounds are listed: those with a hit (about 1.9% of all), similar ones and a draw of the others.
# RAD52 inh: RAD52 DNA annealing inhibitors, primary screen, biochemical, FRET, single point, set 2; inhibition, % at 18.7 µM; recombinant RAD52 DNA annealing, FRET fluorescence; actives 0.46% (n = 360,000); AID 651710, 2012;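 active = every replicate showing at least 50% inhibition; inconclusive = mean inhibition at least 50% but not in every replicate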
# RAD54 inh: inhibitors of human RAD54 branch migration, primary screen, biochemical, fluorescence, single point; inhibition, % at 10.4 µM; RAD54 Holliday junction branch migration, FAM/BHQ fluorescence; actives 0.14% (n = 360,000);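 active = mean normalized replicate activity at least 40 and at least half of replicates scoring 40 or more; inconclusive = only one of the two criteria met; inactive = mean below 40 and under half of replicates reaching 40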;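 also: 0% = median of neutral control wells and 100% = median of positive control wells; inhibitors cause a drop in the FAM fluorescence signal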
# Target sequence (Q92698 whole entry, looked up): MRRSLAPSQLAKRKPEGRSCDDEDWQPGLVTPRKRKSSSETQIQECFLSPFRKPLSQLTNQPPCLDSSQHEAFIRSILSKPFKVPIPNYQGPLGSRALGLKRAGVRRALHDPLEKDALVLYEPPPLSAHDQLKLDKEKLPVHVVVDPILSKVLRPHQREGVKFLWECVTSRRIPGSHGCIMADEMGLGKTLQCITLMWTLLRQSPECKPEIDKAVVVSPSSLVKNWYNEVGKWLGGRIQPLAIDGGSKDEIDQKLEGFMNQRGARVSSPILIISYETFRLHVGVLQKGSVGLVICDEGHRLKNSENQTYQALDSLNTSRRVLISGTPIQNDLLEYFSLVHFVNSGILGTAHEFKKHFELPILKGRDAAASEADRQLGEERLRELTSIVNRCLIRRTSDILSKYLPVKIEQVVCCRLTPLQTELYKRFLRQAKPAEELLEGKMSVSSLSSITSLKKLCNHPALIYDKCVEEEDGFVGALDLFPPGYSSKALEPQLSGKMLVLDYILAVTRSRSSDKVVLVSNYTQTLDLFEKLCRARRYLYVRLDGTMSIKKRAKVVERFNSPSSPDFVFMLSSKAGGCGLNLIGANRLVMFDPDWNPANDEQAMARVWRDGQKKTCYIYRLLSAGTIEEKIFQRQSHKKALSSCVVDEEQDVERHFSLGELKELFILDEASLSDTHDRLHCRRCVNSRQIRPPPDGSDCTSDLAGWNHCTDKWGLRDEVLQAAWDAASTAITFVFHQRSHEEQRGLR
# PglD DTNB: C. jejuni PglD acetyltransferase inhibitors, primary screen, biochemical, DTNB colorimetric, single point. purified PglD enzyme, DTNB colorimetric CoA detection. inhibition, % at 12.5 µM. actives 0.098% (n = 360,000); in the data active = inhibition above about 16%, passing the limit was not always enough; inconclusive = no clear call, values can overlap the other calls
# Ecoli rRNA inh: reduced GFP signal of wild-type E. coli, primary screen, bacterial rRNA inhibitor project, GFP/RFP fluorescence, OD600, single point; actives 1.6% (n = 350,000); GFP signal change (wild-type ribosome), % (concentration not given with the values); E. coli WT GFP vs humanized-ribosome RFP mutants, 24 h; active compounds read low; DMSO median 0, no signal -100;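 active = significant combined selectivity score with lowered wild-type GFP, culture density cut under 30%, mutant RFP and density less affected; inactive = any of these conditions unmet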
# Cneo AK release: Cryptococcus neoformans cell lysis inducers, primary screen, AK release luminescence, single concentration; C. neoformans lysis, adenylate kinase release luminescence, 4 h; normalised: neutral wells 0, clomiphene wells 100; lysis activity, % at 15 µM; actives 0.2% (n = 360,000);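 active = mean lysis activity across replicates of at least 80%, whatever share of replicates individually reach that level; inactive = mean lysis activity below 80%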
#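 read-out = cell lysis signal | test system = log-phase Cryptococcus neoformans yeast cells | input = cells at 5 × 10^6 per mL | medium = fresh YPD growth medium | signal = luminescent adenylate kinase detection reagent | timing = 4 h at 37 °C static, read 1 h later | dosing = single dose | controls = Clomiphene as positive lysis control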
# AID977621: growth inhibition of wild-type GFP E. coli, dose response, H69 mutant RFP, cherry-pick; shares compounds with Ecoli rRNA inh; E. coli wild-type GFP strain growth, fluorescence, 24 h; activity change, negative = inhibition at 50 µM; 1,900 tested, under 10 active;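 active = Wild-type ribosome reporter drop at least double the humanized mutant ribosome reporter drop, growth loss under a set limit; inconclusive = no clear call, values can overlap the other calls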;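 also: wild-type GFP and H69 mutant RFP strains grown together 50/50 in each well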
# AID977628: E. coli growth inhibition, wild-type GFP versus h24 humanized RFP strain, dose response, h24 mutant RFP vs wild-type GFP, cherry-pick; 1,900 tested, under 10 active; E. coli WT GFP strain growth, fluorescence, 24 h; activity change, negative = inhibition at 50 µM; shares compounds with Ecoli rRNA inh;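 active = compound lowering the normal-ribosome reporter at least twice as much as the humanized-ribosome reporter, growth loss under a set limit; inconclusive = no clear call, values can overlap the other calls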;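 also: wild-type GFP and h24 humanized RFP strains co-cultured 1 to 1 per well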
# An asterisk follows results filed as active; ? = inconclusive; / = no result shown.
SMILES,RAD52 inh,RAD54 inh,PglD DTNB,Ecoli rRNA inh,Cneo AK release,AID977621,AID977628
CC(=O)Oc1c(Cl)cc(N(C(C)=O)S(=O)(=O)c2ccccc2)c2ccccc12,-11,-3,8,-37*,0,?,/
C[C@H]1CN(C)C(=O)c2cc(N)ccc2O[C@H]1CN(C)S(C)(=O)=O,/,/,/,1,/,/,/
O=C(CCCN1C(=O)/C(=C/c2ccc3c(c2)OCO3)SC1=S)Nc1ccc(C(=O)O)cc1,-10,-8,-1,/,-2,/,/
CCN(c1ccccc1)S(=O)(=O)c1ccc(OC)c(NC(=O)C2CC(=O)N(Cc3ccccc3)C2)c1 (configuration not stated),-50,/,/,-31*,/,/,?
COc1ccc(C#Cc2ccc([C@@H]3[C@@H](CO)N4CCCCN(C(=O)Nc5ccccc5)C[C@@H]34)cc2)cc1,-18,1,5,-1,-1,/,/
O=C(Nc1ccccc1N1CCCCC1)c1ccc(F)cc1,/,-9,5,/,-6,/,/
CCn1ncc(/C=N\NC(=O)c2ccc3c(c2)c(C)c(C)n3Cc2ccccc2)c1C,/,0,3,/,0,/,/
Cc1cccc(C(=O)NCC(=O)NCCSc2ccc(Br)cc2)c1,-17,-1,2,-22*,1,-10,/
Cc1nn2c(NCc3ccccn3)cc(C(C)C)nc2c1-c1ccccc1,-15,/,/,-21*,/,/,-14
COc1ccc(-c2cn3cc(C(=O)NN)ccc3n2)cc1,-16,/,/,-11,/,/,/
O=c1[nH]c(C2CCCN(S(=O)(=O)c3ccccc3Cl)C2)nc2c1nnn2Cc1ccc2c(c1)OCCO2 (configuration not stated),-4,-4,0,-18*,3,-8.8,/
Cc1ccccc1NS(=O)(=O)c1cc(C(=O)NCCC2=CCCCC2)ccc1C,-16,-1,0,-17*,20,-1.9,?
COC(=O)N/N=C/c1cn(Cc2c(Cl)cccc2Cl)c2ccccc12,-2,/,/,-19,/,/,/
CC(C)CN1C(=O)c2ccc(C(=O)Nc3ccncc3)cc2C1=O,-8,16,-2,-25*,-1,/,-9.2
C[C@]12c3[nH]c4ccccc4c3CCN1C(=O)C(CC(=O)NCc1ccco1)C[C@@H]2C(=O)N1CCOCC1 (some centres not stated),-5,-2,-2,5,-4,/,/
CCCCCc1cc(=O)oc2c(C(CCN3CCCCC3)c3ccc(OC)cc3)c(OC)cc(OC)c12 (configuration not stated),-122,1,-5,-56,0,/,/
C=C1c2cc3c(cc2NC(=S)N1Cc1ccccc1)OCO3,-10,10,4,-27*,4,-7.9,-3.8
Cc1ccc(C(=O)c2coc3ccc(O)c(Cl)c23)cc1,/,9,-186,/,1,/,/
COc1ccc2c3c(n(C)c2c1)[C@H](CO)N(C(=O)c1ccncc1)CC31CN(C)C1,20,/,/,5,/,/,/
COc1ccc(OC)c(NC(=O)COc2ccc(S(=O)(=O)NC(C)C)cc2)c1,-13,3,-2,-23*,1,-11,-12
Cc1ccc(NS(=O)(=O)c2cc(C(=O)N3CCc4ccccc4C3)ccc2Cl)cc1,-14,-9,/,-29*,-1,-21,/
O=C(O)C1(Nc2ccc([N+](=O)[O-])cc2[N+](=O)[O-])CCCC1,-5,/,/,-16*,/,-17,-9.4

# High-throughput results deposited in PubChem BioAssay by Broad Institute.
